# ChEMBL document CHEMBL4414557, “Labdanes, Withanolides, and Other Constituents from Physalis nicandroides” (J Nat Prod, 2019)
# The source made the active and inactive calls. No cut-off for these calls is given here.
# Key:
# [1] = test system: Saccharomyces cerevisiae; assay: Activation of yeast alpha-glucosidase type 1 at 100 uM using p-Nitrophenyl alpha-D-glucopyranoside as substrate preincubated for 10 mins followed by incubation with substrate for 15 mins and measured after 5 mins by microplate reader analysis relative to control
# Procedure, shortened: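 Yeast α-glucosidase type I (25 μL, 0.2 U mL−1 in PBS) with glutathione (25 μL, 3 mM) in phosphate buffer (67 mM, pH 6.8). Samples were added in DMSO–H2O 1:1 and preincubated 10 min at 37 °C. Then p-nitrophenyl α-D-glucopyranoside (25 μL, 23.2 mM) was added, 15 min at 37 °C with agitation. Stopped with 1 M Na2CO3; A405 read. % vs negative control; triplicate, mean ± SD.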
# [2] = biological target: Acetylcholinesterase (Electrophorus electricus) (UniProt O42275); assay: Activation of Electrophorus electricus AChE at 100 uM using acetylthiocholine iodide as substrate preincubated for 30 mins followed by substrate addition and measured after 5 mins by Ellman's method relative to control
# Sequence of Acetylcholinesterase (Electrophorus electricus) (O42275 24-633 limits assumed): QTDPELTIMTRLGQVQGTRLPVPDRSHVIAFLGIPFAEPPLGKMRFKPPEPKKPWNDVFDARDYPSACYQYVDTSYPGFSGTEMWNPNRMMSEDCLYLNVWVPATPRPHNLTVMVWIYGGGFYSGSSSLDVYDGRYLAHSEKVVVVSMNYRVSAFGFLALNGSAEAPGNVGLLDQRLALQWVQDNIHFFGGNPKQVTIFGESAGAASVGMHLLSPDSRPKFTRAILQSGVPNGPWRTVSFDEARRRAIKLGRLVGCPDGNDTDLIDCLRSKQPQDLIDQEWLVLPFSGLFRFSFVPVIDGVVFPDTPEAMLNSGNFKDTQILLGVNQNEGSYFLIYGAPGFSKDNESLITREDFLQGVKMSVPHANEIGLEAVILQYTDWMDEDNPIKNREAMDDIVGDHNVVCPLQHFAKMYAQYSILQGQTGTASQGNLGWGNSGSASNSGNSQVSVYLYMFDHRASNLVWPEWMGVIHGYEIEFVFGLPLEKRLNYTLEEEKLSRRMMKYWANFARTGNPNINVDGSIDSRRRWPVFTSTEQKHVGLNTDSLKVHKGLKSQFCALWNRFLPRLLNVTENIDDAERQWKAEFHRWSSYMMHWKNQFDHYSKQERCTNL
# [3] = test system: Saccharomyces cerevisiae; assay: Inhibition of yeast alpha-glucosidase type 1 at 100 uM using p-Nitrophenyl alpha-D-glucopyranoside as substrate preincubated for 10 mins followed by incubation with substrate for 15 mins and measured after 5 mins by microplate reader analysis
# Procedure, shortened: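 Sample in DMSO–H2O 1:1 added to PBS (67 mM, pH 6.8) with glutathione (3 mM in PBS) and enzyme (0.2 U mL−1 in PBS), preincubated 10 min at 37 °C. p-Nitrophenyl α-D-glucopyranoside (23.2 mM in PBS) then added, 15 min at 37 °C with agitation. Stopped with 1 M Na2CO3, read at 405 nm after 5 min. Percent inhibition versus negative control, triplicate. Quercetin positive control.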
# [4] = biological target: Acetylcholinesterase (Electrophorus electricus) (UniProt O42275); assay: Inhibition of Electrophorus electricus AChE at 100 uM using acetylthiocholine iodide as substrate preincubated for 30 mins followed by substrate addition and measured after 5 mins by Ellman's method relative to control
# [5] = biological target: Acetylcholinesterase (Electrophorus electricus, UniProt O42275); assay: Inhibition of Electrophorus electricus AChE using acetylthiocholine iodide as substrate preincubated for 30 mins followed by substrate addition and measured after 5 mins by Ellman's method
# Sequence of Acetylcholinesterase (O42275 whole entry): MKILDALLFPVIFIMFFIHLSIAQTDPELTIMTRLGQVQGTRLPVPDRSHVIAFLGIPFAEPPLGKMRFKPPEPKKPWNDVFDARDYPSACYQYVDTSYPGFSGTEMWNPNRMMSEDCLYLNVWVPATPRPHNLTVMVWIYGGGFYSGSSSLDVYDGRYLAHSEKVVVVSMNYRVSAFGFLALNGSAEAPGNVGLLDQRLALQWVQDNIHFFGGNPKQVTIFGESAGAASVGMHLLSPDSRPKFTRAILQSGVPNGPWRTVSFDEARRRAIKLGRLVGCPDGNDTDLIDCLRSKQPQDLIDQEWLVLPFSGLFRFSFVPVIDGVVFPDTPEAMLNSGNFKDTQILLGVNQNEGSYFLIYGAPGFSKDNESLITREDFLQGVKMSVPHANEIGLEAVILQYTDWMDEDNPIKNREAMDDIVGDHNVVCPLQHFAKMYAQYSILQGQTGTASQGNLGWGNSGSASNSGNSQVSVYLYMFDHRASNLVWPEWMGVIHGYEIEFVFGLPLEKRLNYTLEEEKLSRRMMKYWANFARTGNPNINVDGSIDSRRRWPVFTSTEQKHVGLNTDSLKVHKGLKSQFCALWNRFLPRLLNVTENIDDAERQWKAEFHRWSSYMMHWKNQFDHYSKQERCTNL
Compound,Activity [1] [%],Activity [2] [%],inhibition [3],inhibition [4] [%],IC50 [5] [µM]
C=C1CC[C@H]2C(C)(C)CCC[C@]2(C)[C@H]1CC(=O)/C(C)=C/CO,1.1 to 29.4,6.7 to 96,,,
CC(=O)O[C@H]1C[C@H]([C@@](C)(O)[C@H]2CC(C)=C(C)C(=O)O2)[C@@]2(C)CC[C@H]3[C@@H](C[C@H]4O[C@]45CC=CC(=O)[C@]35C)[C@@]12O,,6.7 to 96,Active,,
CC(=O)O[C@H]1C[C@H]([C@@](C)(O)[C@H]2CC(C)=C(C)C(=O)O2)[C@@]2(C)CC[C@H]3[C@@H](C[C@@H](O)[C@@]4(Cl)CC=CC(=O)[C@]34C)[C@@]12O,,6.7 to 96,Active,,
C=C1CC[C@H]2C(C)(C)CCC[C@]2(C)[C@H]1CC/C(=C/CO)CO,,,Active,33.9,
C=C1CC[C@H]2C(C)(C)CCC[C@]2(C)[C@H]1C[C@H](O[C@@H]1O[C@H](COC(C)=O)[C@@H](OC(C)=O)[C@H](OC(C)=O)[C@H]1OC(C)=O)/C(C)=C/COC(=O)CC(C)C,,6.7 to 96,Active,,
C=C(CC[C@@H]1[C@@]2(C)CCCC(C)(C)[C@@H]2CC[C@@]1(C)O)[C@H](O)CO,1.1 to 29.4,6.7 to 96,,,
CO[C@@H]1CC(=O)[C@]2(C)[C@H]3CC[C@]4(C)[C@@H]([C@@](C)(O)[C@H]5CC(C)=C(C)C(=O)O5)C[C@H](OC(C)=O)[C@]4(O)[C@@H]3C[C@H]3O[C@]32C1,,6.7 to 96,Active,,
C=C1CC[C@H]2C(C)(C)CCC[C@]2(C)[C@H]1C[C@H](O)/C(C)=C/CO,1.1 to 29.4,6.7 to 96,,,
C=C(C)C(C)(O)CC[C@@H](C)[C@H]1CC[C@H]2[C@@H]3CC=C4C[C@@H](O)CC[C@]4(C)[C@H]3CC[C@]12C (stereo partly drawn),,,Active,24,
CC(=O)O[C@H]1C[C@H]([C@@](C)(O)[C@H]2CC(C)=C(C)C(=O)O2)[C@@]2(C)CC[C@H]3[C@@H](C[C@@H](OC(C)=O)[C@@]4(Cl)CC=CC(=O)[C@]34C)[C@@]12O,,6.7 to 96,Active,,
C/C(=C\CO)CC[C@@H]1[C@@]2(C)CCCC(C)(C)[C@@H]2CC[C@@]1(C)O,1.1 to 29.4,6.7 to 96,,,
C=C1CC[C@H]2C(C)(C)CCC[C@]2(C)[C@H]1C[C@H](O[C@@H]1O[C@H](CO)[C@@H](O)[C@H](O)[C@H]1O)/C(C)=C/CO,1.1 to 29.4,6.7 to 96,,,
C=C1CC[C@H]2C(C)(C)CCC[C@]2(C)[C@H]1C[C@@H](O)/C(C)=C/CO,1.1 to 29.4,6.7 to 96,,,
C=C1CC[C@H]2C(C)(C)CCC[C@]2(C)[C@H]1C[C@H](O[C@@H]1O[C@H](CO)[C@@H](O)[C@H](O)[C@H]1O)/C(C)=C/COC(=O)CC(C)C,1.1 to 29.4,6.7 to 96,,,
C=C(CC[C@@H]1[C@@]2(C)CCCC(C)(C)[C@@H]2CC[C@@]1(C)O)[C@@H](O)CO,1.1 to 29.4,6.7 to 96,,,
C=C1CC[C@H]2C(C)(C)CCC[C@]2(C)[C@H]1Cc1occc1C,1.1 to 29.4,,,57.5,64.4
